Consider eight compounds from ChEMBL document CHEMBL3792366, “Role of disulfide linkage in action of bis(dialkylaminethiocarbonyl)disulfides as potent double-Edged microbicidal spermicide: Design, synthesis and biology” (Eur J Med Chem, 2016).

The subject of assay [1] is Sporothrix schenckii. Put plainly: Antifungal activity against Sporothrix schenckii after 48 hrs by broth microdilution method. It counts as functional. A digest of the protocol:
(§1)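 NCCLS broth microdilution in RPMI 1640 buffered with MOPS; starting inoculum 1–5 × 10^3 CFU/mL; plates incubated at 35 °C; MIC read after 48 h.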

Assay [2] in a line: Spermicidal activity in human sperms assessed as motility measured within 30 secs by phase contrast microscopy. It counts as functional, Sperm. A digest of the protocol:
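Liquefied human semen (0.05 mL) was added to 0.25 mL test solution and vortexed 10 s at low speed. Motile sperm were scored visually under phase contrast in five fields within 30 s; assays in triplicate; MEC = minimum effective concentration.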

For assay [3], the system named is Trichomonas vaginalis. In words: Antitrichomonas activity against metronidazole-resistant trophozoite stage of Trichomonas vaginalis ATCC 50143 assessed as cell viability under anaerobic condition after 48 hrs by trypan blue exclusion assay. As to conditions: ATCC 50143, 48 h. It counts as functional. In a few lines:
(§2)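 Log-phase T. vaginalis grown in TYM with 10% FCS, vitamin mix and penicillin/streptomycin at 37 °C. Compounds were made as 100 µg/mL DMSO stocks and serially diluted in TYM down to 0.1 µg/mL; DMSO/TYM served as vehicle. Parasites were incubated anaerobically at 37 °C, and viability was checked by trypan blue exclusion from 3 to 48 h. MIC = lowest concentration killing all cells by 48 h; each test was repeated three times.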

The test system of assay [4] is Candida parapsilosis. In words: Antifungal activity against Candida parapsilosis ATCC 22019 after 48 hrs by broth microdilution method. As to conditions: Lodderomyces parapsilosis, ATCC 22019, 48 h. It counts as functional. In a few lines: as §1
In general terms: Broth dilution looks for growth in wells or tubes with falling amounts of substance.

Assay [5] concerns Trichomonas vaginalis. In words: Antitrichomonas activity against trophozoite stage of Trichomonas vaginalis clinical isolate assessed as cell viability under anaerobic condition after 48 hrs by trypan blue exclusion assay. It counts as functional. A digest of the protocol: as §2
In assay [6] the test system is Candida albicans. Put plainly: Antifungal activity against Candida albicans after 48 hrs by broth microdilution method. It counts as functional. A digest of the protocol: as §1
In assay [7] the test system is Trichophyton mentagrophytes. Put plainly: Antifungal activity against Trichophyton mentagrophytes after 48 hrs by broth microdilution method. It counts as functional. A digest of the protocol: as §1
The test system of assay [8] is Cryptococcus neoformans. Put plainly: Antifungal activity against Cryptococcus neoformans after 48 hrs by broth microdilution method. It counts as functional. In a few lines:
as §1

For assay [9], the system named is Trichomonas vaginalis. Put plainly: Potency index, ratio of metronidazole MIC to compound MIC for metronidazole-resistant trophozoite stage of Trichomonas vaginalis ATCC 50143. It counts as functional.
The nature of assay [10]: Selectivity index, ratio of IC50 for Lactobacillus jensenii ATCC 25258 to MIC for metronidazole resistant trophozoite stage of Trichomonas vaginalis ATCC 50143.
The nature of assay [11]: Toxicity in Lactobacillus jensenii ATCC 25258 after 72 hrs.
A short description of assay [12]: Selectivity index, ratio of IC50 for Lactobacillus jensenii ATCC 25258 to MIC for trophozoite stage of Trichomonas vaginalis clinical isolate.
Assay [13] has as its system Trichomonas vaginalis. Put plainly: Antitrichomonas activity against metronidazole-susceptible Trichomonas vaginalis in sc dosed mouse assessed as pustule formation at 5 ug administered daily measured after 7 days (reference value: 190 mm'2). It counts as functional.
Assay [14] relates to Trichomonas vaginalis. In words: Antitrichomonas activity against metronidazole-susceptible Trichomonas vaginalis in sc dosed mouse assessed as pustule formation at 5 ug administered daily measured after 5 days (reference value: 109 mm'2). It counts as functional.
In assay [15] the test system is Trichomonas vaginalis. In words: Antitrichomonas activity against metronidazole-susceptible Trichomonas vaginalis in sc dosed mouse assessed as spleen weight at 5 ug administered daily measured after 7 days (reference value: 0.59 g). It counts as functional.
Assay [16] concerns Trichomonas vaginalis. In words: Antitrichomonas activity against Trichomonas vaginalis assessed as reduction in free thiol levels in parasite membrane at MIC after 24 hrs by fluorescence microscopy. It counts as functional, organism-based.
Assay [17] relates to HeLa. In words: Cytotoxicity against human HeLa cells after 5 hrs by lactate dehydrogenase release assay. It counts as cell-based. In a few lines: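 HeLa cells were seeded at 2×10^4/well in triplicate and grown 24 h at 37 °C in 5% CO2. The DMEM was then replaced with medium holding serially diluted compound, and plates were incubated 5 h. LDH release in the supernatant was measured colorimetrically at 490 nm, and IC50 was derived from it.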

In brackets after ≈: the same amount, converted by molar mass. Activity calls are given as the source filed them. Some results are limits rather than exact numbers.

As a reminder, the MIC is the smallest concentration in the dilution series that meets the test's criterion for growth inhibition. `S=C(SSC(=S)N1CCN(c2ncccn2)CC1)N1CCN(c2ncccn2)CC1`: the MIC is 104 µM (≈ 49.8 µg/mL) in [1]; over 208 µM in assay [3]; over 104 µM in [4]; 104 µM (≈ 49.8 µg/mL) in assay [5]; over 104 µM in assay [6]; 104 µM (≈ 49.8 µg/mL) in [7]. In assay [8], this compound returned an MIC of 104 µM (≈ 49.8 µg/mL). In addition, the MEC in assay [2] is reported as 1%.
In general, IC50 refers to the concentration at which inhibition is half-maximal. A low value points to greater potency. Take `CN(C)C(=S)SSC(=S)N(C)C` [THIRAM]: the Ratio in assay [9] was found to be 16. Further, the Selectivity Index in assay [10] and in assay [12] was 188 each time. The minimum inhibitory concentration (MIC) in assay [1] is 51.8 µM (≈ 12.5 µg/mL); in [3] it was 12.9 µM (≈ 3.1 µg/mL); in assay [4] it was 51.8 µM (≈ 12.5 µg/mL); in assay [5], 12.9 µM (≈ 3.1 µg/mL); in assay [6] it was 6.5 µM (≈ 1.56 µg/mL); in [7] it was 6.5 µM (≈ 1.56 µg/mL). For the same compound, the MIC in assay [8] came to 3.2 µM (≈ 0.769 µg/mL). Also, the MEC in [2] came to 0.01%. The IC50 in [11] is 8.39 mM; in assay [17], 2.43 mM. For the same compound, the Activity in [13] turned out to be 4.45 mm2; in assay [14], 15 mm2; in [15] it was 0.3 g. In addition, in assay [16], the outcome was Active.
With `C=CCN1CCN(C(=S)SSC(=S)N2CCN(CC=C)CC2)CC1`, the Ratio in assay [9] came out at 2. The Selectivity Index in assay [10] was 21; in assay [12], 86. Moreover, the minimal inhibitory concentration (MIC) was over 124 µM in [1]; 62 µM (≈ 25 µg/mL) in assay [3]; 124 µM (≈ 49.9 µg/mL) in assay [4]; 15.5 µM (≈ 6.24 µg/mL) in assay [5]; 62 µM (≈ 25 µg/mL) in assay [6]; 124 µM (≈ 49.9 µg/mL) in assay [7]. In assay [8], this compound displayed an MIC of over 124 µM. Besides, the MEC in [2] came out at 0.001%. Also, the half-maximal inhibitory concentration (IC50) in assay [11] worked out at 3.61 mM; in [17], 1.34 mM.
Consider `S=C(SSC(=S)N1CCN(c2ccccn2)CC1)N1CCN(c2ccccn2)CC1`, for which the MIC was 104 µM (≈ 49.6 µg/mL) in [1]; over 209 µM in assay [3]; over 104 µM in assay [4]; over 209 µM in assay [5]; over 104 µM in assay [6]; 52.4 µM (≈ 25 µg/mL) in assay [7]. The compound further displayed a minimal inhibitory concentration (MIC) in assay [8] of 104 µM (≈ 49.6 µg/mL). In addition, in assay [2], the MEC is recorded as 1%.
With `S=C(SSC(=S)N1CCOCC1)N1CCOCC1`, in assay [9], the Ratio was determined as 16. The minimal inhibitory concentration (MIC) turned out to be 76.9 µM (≈ 25 µg/mL) in assay [1]; 9.6 µM (≈ 3.12 µg/mL) in assay [3]; 76.9 µM (≈ 25 µg/mL) in assay [4]; 9.6 µM (≈ 3.12 µg/mL) in assay [5]; 76.9 µM (≈ 25 µg/mL) in [6]; 38.4 µM (≈ 12.5 µg/mL) in [7]. This compound displayed a minimal inhibitory concentration (MIC) in assay [8] of 38.4 µM (≈ 12.5 µg/mL). Also, the MEC in assay [2] stood at 0.1%.
With `S=C(SCc1ccccc1)N1CCN(C(=S)SSC(=S)N2CCN(C(=S)SCc3ccccc3)CC2)CC1`, the minimum inhibitory concentration (MIC) in assay [1] was over 76.3 µM; in assay [3] it was 95.4 µM (≈ 62.5 µg/mL); in assay [4], over 76.3 µM; in assay [5] it was 95.4 µM (≈ 62.5 µg/mL); in assay [6], over 76.3 µM; in [7], over 76.3 µM. This compound also registered a minimal inhibitory concentration (MIC) in assay [8] of over 76.3 µM. For the same compound, the MEC in assay [2] is reported as over 1%.
With `CCCCCCCCN1CCN(C(=S)SSC(=S)N2CCN(CCCCCCCC)CC2)CC1`, the minimal inhibitory concentration (MIC) amounted to 91.4 µM (≈ 50 µg/mL) in [1]; 182 µM (≈ 99.6 µg/mL) in assay [3]; 91.4 µM (≈ 50 µg/mL) in assay [4]; 182 µM (≈ 99.6 µg/mL) in [5]; 91.4 µM (≈ 50 µg/mL) in assay [6]; 91.4 µM (≈ 50 µg/mL) in [7]. For the same compound, in assay [8], 91.4 µM (≈ 50 µg/mL) was the least that counted as inhibitory (MIC). Also, the MEC in assay [2] stood at 0.1%.
In the case of `Fc1ccc(N2CCN(C(=S)SSC(=S)N3CCN(c4ccc(F)cc4)CC3)CC2)cc1`, the minimal inhibitory concentration (MIC) in assay [1] is 97.8 µM (≈ 49.9 µg/mL); in assay [3], over 195 µM; in assay [4], over 97.8 µM; in assay [5], over 195 µM; in [6] it was 97.8 µM (≈ 49.9 µg/mL); in assay [7], 97.8 µM (≈ 49.9 µg/mL). In assay [8], the minimal inhibitory concentration (MIC) is over 97.8 µM. In addition, the MEC in assay [2] is over 1%.
